Experimental findings from PMC10971414 (Science Advances, 2024) are described below.

For the assay, the system named is FKBP12^F36V-PTPN2 H1975 cells. In words: Cell viability by CellTiter-Glo, FKBP12F36V-PTPN2 H1975. It is filed as cell-based. The following applies: read-out: IC50, cell viability; 6 days. In a few lines:
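H1975 cells lentivirally transduced to express Flag-FKBP12F36V-PTPN2 (TC45 short isoform) were seeded at 3000 cells/well in full medium for 24 h. They were then treated with test compound at a range of concentrations under serum-free conditions for 4 or 6 days. Viability was measured by CellTiter-Glo luminescence and normalised to DMSO controls. Three replicates, mean and SD.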
For orientation: Cellular ATP, detected with luciferase, serves as a proxy for viable cell number.

The term IC50 denotes the midpoint of a concentration-inhibition curve. On to `CN(C)C/C=C/C(=O)Nc1cc2c(Nc3ccc(F)c(Cl)c3)ncnc2cc1O[C@H]1CCOC1` [afatinib], for which the 50% inhibitory concentration (IC50) was 2110 nM.
